SMILES strings stand for the structures. Bounds are passed on as bounds.

Assay [1] has as its target ALK tyrosine kinase receptor (Homo sapiens, UniProt Q9UM73, L1196M). Nature of the assay: Inhibition of human ALK L1196M mutant after 30 mins by TR-FRET assay. The method, boiled down:
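L1196M mutant ALK enzyme run in TR-FRET as for wild type (HEPES pH 7.1 buffer, ULight poly-GT substrate, Eu anti-phosphotyrosine detection, 30 min reaction) but with 0.5µM ATP; IC50.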
In general terms: In TR-FRET formats the signal depends on donor and acceptor labels being close together.

In the next assay the test system is KARPAS-299. Kind of assay: Cytotoxicity against human KARPAS299 cells after 72 hrs by XTT assay. It is filed as functional, cell-based. The settings on record: KARPAS-299, 72 h. For orientation: Tetrazolium assays rely on reduction of a dye to a coloured formazan, in cell work by metabolically active cells.
In assay [2] the target is T1, ALK tyrosine kinase receptor (Homo sapiens, UniProt Q9UM73). Kind of assay: Inhibition of wild type human recombinant ALK after 30 mins by TR-FRET assay.
Target sequence in this assay (Q9UM73 whole entry): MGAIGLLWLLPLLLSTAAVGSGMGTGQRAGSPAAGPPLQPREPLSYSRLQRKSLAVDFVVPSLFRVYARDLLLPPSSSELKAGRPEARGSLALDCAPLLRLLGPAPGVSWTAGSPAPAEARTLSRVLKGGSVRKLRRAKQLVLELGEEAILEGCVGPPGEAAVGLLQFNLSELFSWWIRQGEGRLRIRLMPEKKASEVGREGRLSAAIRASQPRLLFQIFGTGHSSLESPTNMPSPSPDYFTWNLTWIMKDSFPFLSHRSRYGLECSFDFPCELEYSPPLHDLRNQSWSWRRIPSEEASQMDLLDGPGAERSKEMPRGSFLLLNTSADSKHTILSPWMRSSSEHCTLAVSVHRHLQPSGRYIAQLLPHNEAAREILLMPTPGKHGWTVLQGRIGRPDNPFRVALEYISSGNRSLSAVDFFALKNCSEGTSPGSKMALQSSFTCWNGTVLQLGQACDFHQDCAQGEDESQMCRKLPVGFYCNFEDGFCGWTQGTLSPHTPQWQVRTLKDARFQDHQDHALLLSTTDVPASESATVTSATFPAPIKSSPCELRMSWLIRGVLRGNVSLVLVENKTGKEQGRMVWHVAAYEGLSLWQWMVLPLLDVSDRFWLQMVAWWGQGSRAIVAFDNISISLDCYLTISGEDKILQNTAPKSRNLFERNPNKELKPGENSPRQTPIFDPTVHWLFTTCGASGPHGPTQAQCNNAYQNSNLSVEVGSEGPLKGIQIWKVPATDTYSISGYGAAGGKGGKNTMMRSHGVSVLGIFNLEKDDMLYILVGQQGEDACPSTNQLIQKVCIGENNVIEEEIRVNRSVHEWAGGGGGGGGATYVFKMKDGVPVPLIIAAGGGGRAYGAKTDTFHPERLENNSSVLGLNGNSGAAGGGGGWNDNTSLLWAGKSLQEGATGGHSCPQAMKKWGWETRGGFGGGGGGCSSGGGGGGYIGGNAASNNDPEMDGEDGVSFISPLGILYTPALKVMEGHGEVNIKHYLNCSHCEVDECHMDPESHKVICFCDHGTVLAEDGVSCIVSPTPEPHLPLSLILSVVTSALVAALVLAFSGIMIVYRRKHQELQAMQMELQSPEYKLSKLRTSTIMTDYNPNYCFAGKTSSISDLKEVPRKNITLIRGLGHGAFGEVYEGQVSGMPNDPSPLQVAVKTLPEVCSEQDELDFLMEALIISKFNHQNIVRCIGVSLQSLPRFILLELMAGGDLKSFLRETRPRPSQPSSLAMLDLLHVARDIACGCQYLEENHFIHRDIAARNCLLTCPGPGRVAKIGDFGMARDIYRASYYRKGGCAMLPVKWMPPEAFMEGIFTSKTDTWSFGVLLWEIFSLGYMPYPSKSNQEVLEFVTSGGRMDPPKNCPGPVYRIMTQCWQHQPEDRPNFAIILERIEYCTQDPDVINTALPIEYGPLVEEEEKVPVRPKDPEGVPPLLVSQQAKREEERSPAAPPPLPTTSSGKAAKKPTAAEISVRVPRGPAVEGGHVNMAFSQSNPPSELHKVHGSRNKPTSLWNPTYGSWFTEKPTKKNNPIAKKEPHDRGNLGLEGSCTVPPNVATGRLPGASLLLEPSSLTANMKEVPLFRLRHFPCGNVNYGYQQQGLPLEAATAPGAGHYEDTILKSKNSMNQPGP
In assay [3] the target is T2, Aurora kinase A (Homo sapiens) (UniProt O14965).
T2 sequence (whole entry): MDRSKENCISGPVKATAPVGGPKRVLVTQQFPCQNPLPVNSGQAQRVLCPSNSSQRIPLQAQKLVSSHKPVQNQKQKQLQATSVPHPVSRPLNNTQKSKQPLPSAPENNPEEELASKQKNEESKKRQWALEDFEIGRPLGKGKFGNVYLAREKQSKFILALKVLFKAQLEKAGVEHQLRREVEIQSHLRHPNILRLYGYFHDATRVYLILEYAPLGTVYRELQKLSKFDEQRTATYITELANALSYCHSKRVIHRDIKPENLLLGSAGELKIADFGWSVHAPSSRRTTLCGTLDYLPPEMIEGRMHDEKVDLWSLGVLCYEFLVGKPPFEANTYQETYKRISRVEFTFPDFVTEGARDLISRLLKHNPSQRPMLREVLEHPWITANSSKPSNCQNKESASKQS
Kind of assay: Inhibition of aurora A kinase (unknown origin) at 100 nM.

For a further assay, the species on record is Homo sapiens. Kind of assay: Selectivity ratio of IC50 for aurora A kinase (unknown origin) to IC50 for human recombinant ALK.
Assay [4] deals with T1, ALK tyrosine kinase receptor. Kind of assay: Inhibition of ALK in human KARPAS299 cells assessed as phosphorylated Stat3 level after 6 hrs by Western blotting analysis. It is filed as cell-based, KARPAS-299. The method, boiled down:
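Karpas 299 cells (4 × 10^5) treated 6 h at set concentrations, with crizotinib at 10 μM as positive control; lysed in RIPA, 30 µg lysate run on 10% SDS-PAGE, PVDF blot probed for phospho-Stat3 (Tyr705) and total Stat3; ECL detection; IC50 from blot densitometry.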
Target sequence in this assay (Q9UM73 whole entry): as the sequence (Q9UM73 whole entry) above
(In western blotting, separated proteins are transferred to a membrane and probed.)

Assay [5] shares this target. Kind of assay: Inhibition of ALK in human KARPAS299 cells assessed as phosphorylated ALK level. The settings on record: for inhibition: KARPAS-299.
Assay [6] addresses Macrophage-stimulating protein receptor (Homo sapiens) (UniProt Q04912). Nature of the assay: Inhibition of RON (unknown origin) at 100 nM.
In assay [7] the target is Cyclin-dependent kinase 2 (Homo sapiens) (UniProt P24941). Kind of assay: Inhibition of CDK2 (unknown origin) at 100 nM.
In assay [8] the target is Fibroblast growth factor receptor 1 (Homo sapiens) (UniProt P11362). Nature of the assay: Inhibition of FGFR1 (unknown origin) at 100 nM.
Assay [9] concerns the target Vascular endothelial growth factor receptor 2 (Homo sapiens) (UniProt P35968). Nature of the assay: Inhibition of KDR (unknown origin) at 100 nM.
In assay [10] the target is Hepatocyte growth factor receptor (Homo sapiens) (UniProt P08581). Nature of the assay: Inhibition of c-Met (unknown origin) at 100 nM.

Chain of ALK tyrosine kinase receptor (Homo sapiens, UniProt Q9UM73, L1196M) (Q9UM73 19-1620 L1196M limits assumed): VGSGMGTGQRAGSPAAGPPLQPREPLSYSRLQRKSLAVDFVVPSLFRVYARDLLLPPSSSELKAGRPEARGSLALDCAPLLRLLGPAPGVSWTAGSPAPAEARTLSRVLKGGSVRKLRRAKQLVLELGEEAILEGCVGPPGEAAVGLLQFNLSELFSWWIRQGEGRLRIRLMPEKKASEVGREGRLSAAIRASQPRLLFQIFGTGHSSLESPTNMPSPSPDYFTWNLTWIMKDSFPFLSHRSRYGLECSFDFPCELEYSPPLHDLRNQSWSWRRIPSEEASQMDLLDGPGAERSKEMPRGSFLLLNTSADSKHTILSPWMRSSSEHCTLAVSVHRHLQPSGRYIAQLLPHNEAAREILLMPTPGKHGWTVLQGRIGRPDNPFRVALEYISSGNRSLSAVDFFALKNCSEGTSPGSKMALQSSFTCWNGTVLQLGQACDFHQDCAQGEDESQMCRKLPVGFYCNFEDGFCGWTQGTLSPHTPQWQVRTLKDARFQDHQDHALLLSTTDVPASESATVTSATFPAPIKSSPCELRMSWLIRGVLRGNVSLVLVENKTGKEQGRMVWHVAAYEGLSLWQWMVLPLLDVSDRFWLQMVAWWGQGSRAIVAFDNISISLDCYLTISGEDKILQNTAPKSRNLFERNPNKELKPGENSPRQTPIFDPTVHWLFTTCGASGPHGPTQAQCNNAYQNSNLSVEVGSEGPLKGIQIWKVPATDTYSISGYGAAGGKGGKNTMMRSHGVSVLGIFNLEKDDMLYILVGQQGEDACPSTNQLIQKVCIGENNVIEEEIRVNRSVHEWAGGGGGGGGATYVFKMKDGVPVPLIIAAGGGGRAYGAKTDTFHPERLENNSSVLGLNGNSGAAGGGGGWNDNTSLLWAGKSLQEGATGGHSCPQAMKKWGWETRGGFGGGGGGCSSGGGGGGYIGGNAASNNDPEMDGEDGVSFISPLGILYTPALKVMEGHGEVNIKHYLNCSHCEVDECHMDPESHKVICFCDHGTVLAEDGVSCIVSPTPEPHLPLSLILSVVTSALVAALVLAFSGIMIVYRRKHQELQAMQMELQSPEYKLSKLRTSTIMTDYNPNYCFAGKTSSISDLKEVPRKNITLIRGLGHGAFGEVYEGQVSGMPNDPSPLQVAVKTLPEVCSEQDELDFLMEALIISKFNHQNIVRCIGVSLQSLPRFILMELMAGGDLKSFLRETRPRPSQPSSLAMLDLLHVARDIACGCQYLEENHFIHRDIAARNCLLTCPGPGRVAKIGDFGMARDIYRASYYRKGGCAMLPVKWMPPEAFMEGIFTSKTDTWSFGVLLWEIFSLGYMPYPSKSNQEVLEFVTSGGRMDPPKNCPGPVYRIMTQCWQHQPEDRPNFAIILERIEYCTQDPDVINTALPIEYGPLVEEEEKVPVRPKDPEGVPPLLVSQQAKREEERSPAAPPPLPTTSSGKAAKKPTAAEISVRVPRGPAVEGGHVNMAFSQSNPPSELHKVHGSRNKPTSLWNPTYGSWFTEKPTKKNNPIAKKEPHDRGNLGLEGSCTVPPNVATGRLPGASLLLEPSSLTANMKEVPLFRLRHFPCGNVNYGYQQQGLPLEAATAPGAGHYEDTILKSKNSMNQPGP
Chain of Macrophage-stimulating protein receptor (Homo sapiens) (Q04912 25-304 limits assumed): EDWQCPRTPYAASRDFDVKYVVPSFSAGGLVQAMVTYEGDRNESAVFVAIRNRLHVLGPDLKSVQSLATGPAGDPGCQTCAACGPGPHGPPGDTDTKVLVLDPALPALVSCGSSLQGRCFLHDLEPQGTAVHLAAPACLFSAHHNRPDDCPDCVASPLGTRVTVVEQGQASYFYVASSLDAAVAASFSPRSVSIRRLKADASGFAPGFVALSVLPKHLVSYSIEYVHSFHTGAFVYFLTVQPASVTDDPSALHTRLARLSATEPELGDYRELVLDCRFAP
Chain of Macrophage-stimulating protein receptor (Homo sapiens) (Q04912 310-1400 limits assumed): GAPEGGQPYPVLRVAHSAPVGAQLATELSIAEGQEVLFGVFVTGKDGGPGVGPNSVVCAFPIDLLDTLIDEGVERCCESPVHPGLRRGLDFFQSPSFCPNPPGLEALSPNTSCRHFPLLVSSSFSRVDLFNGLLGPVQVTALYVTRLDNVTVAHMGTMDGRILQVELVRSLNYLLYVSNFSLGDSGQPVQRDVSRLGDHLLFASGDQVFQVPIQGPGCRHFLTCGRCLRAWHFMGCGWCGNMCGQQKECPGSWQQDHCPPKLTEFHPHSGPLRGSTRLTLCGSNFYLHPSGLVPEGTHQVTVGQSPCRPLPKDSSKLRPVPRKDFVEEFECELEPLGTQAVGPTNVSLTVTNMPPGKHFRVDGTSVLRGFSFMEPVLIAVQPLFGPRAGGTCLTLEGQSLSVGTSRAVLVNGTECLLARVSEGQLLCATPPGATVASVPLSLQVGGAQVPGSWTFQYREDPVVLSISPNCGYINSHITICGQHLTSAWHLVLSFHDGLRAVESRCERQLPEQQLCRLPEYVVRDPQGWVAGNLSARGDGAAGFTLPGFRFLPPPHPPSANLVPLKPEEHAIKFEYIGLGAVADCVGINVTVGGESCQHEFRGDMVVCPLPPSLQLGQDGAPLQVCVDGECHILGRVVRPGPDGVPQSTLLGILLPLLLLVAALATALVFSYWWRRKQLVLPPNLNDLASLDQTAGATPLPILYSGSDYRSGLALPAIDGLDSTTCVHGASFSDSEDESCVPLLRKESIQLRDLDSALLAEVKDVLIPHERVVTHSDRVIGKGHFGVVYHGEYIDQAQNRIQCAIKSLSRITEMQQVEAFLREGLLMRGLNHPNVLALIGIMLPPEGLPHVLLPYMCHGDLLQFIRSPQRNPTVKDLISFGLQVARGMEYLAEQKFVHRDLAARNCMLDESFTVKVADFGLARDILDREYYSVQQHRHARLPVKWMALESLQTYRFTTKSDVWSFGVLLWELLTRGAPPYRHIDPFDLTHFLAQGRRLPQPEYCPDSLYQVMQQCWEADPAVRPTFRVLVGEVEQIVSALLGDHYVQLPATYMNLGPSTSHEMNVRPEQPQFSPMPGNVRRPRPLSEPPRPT

In general, IC50 refers to the concentration needed to halve the response being measured. The inhibition is the share of the control response that was lost under treatment. Consider `Cn1cc(-c2cnc3[nH]cc(-c4cnn(Cc5ccccc5F)c4)c3c2)cn1`, for which the IC50 came out at 223 nM in assay [1], 2090 nM with KARPAS-299 and 85 nM in [2]. In assay [3], this compound returned an inhibition of 64%.

`Cc1nn(Cc2cccc(F)c2)c(C)c1-c1c[nH]c2ncc(-c3cnn(C)c3)cc12`: the Ratio IC50 in the assay filed under Homo sapiens is 11. For the same compound, the IC50 in [1] stood at 275 nM; in [2], 31 nM.

For `Cc1nn(Cc2cc(F)cc(F)c2)c(C)c1-c1c[nH]c2ncc(-c3cnn(C)c3)cc12`, the Ratio IC50 in the assay listed under Homo sapiens was 30. Further, the IC50 worked out at 310 nM in assay [1] and 26 nM in [2].

As for `Cn1cc(-c2cnc3[nH]cc(-c4cnn(Cc5ccc(F)cc5)c4)c3c2)cn1`, the IC50 in assay [4] is 3010 nM; in [1], 256 nM; with KARPAS-299, 1780 nM; in [2] it was 70 nM; in [5], 3910 nM. The figures for the inhibition entry in assay [5] and in assay [3] were “Dose-dependent effect” and 74%, respectively.

Take `Cn1cc(-c2cnc3[nH]cc(-c4cnn(Cc5cccc([N+](=O)[O-])c5)c4)c3c2)cn1`: the IC50 is 1850 nM in the assay on KARPAS-299 and 70 nM in [2].

Take `Cn1cc(-c2cnc3[nH]cc(-c4cnn(Cc5cccc(C(F)(F)F)c5)c4)c3c2)cn1`: the IC50 in [1] stood at 465 nM; in the assay on KARPAS-299, 1010 nM; in assay [2], 247 nM. In [3], this compound had an inhibition of 84%.

Take `Cn1cc(-c2cnc3[nH]cc(-c4cnn(Cc5cccc(F)c5)c4)c3c2)cn1`: in the assay filed under Homo sapiens, the Ratio IC50 worked out at 2. Further, the IC50 came out at 138 nM in assay [4]; 35 nM in assay [1]; 466 nM with KARPAS-299; 5.6 nM in assay [2]; 219 nM in assay [5]. Besides, the inhibition entry in assay [5] was “Dose-dependent effect”; in assay [3], 84%.

On to `Cn1cc(-c2cnc3[nH]cc(-c4cnn(Cc5cccc(C#N)c5)c4)c3c2)cn1`, for which the IC50 in assay [1] amounted to 150 nM; in the assay with KARPAS-299, 1610 nM; in assay [2] it was 32 nM. Further, in [3], the inhibition came out at 85%.

As for `Cc1nn(Cc2cccc(F)c2)cc1-c1c[nH]c2ncc(-c3cnn(C)c3)cc12`, the Ratio IC50 in the assay filed under Homo sapiens stood at 6. Also, the IC50 in assay [1] turned out to be 56 nM; in assay [2], 6 nM.

Take `Cn1cc(-c2cnc3[nH]cc(-c4cnn(Cc5cccc(Cl)c5)c4)c3c2)cn1`: the IC50 turned out to be 986 nM in [4]; 143 nM in assay [1]; 855 nM with KARPAS-299; 30 nM in assay [2]; 3120 nM in [5]. Also, the inhibition entry in assay [5] was “Dose-dependent effect”; in [3], 87%.

As to `Cn1cc(-c2cnc3[nH]cc(-c4cnn(Cc5cc(F)ccc5F)c4)c3c2)cn1`, the IC50 in [4] was found to be 1590 nM; in [1] it was 124 nM; with KARPAS-299, 1200 nM; in [2] it was 29 nM; in assay [5], 900 nM. Moreover, the values for the inhibition result in [5] and in assay [3] were “Dose-dependent effect” and 75%, respectively.

Regarding `Cn1cc(-c2cnc3[nH]cc(-c4cnn(Cc5cccc(C(=O)O)c5)c4)c3c2)cn1`, the IC50 was 811 nM in [1], above 10000 nM in the assay on KARPAS-299 and 98 nM in assay [2].

Turning to `Cn1cc(-c2cnc3[nH]cc(-c4cnn(Cc5cccc(O)c5)c4)c3c2)cn1`, the IC50 worked out at 200 nM in [1], 3360 nM in the assay with KARPAS-299 and 41 nM in assay [2]. For the same compound, the inhibition in assay [3] came out at 93%.

In the case of `Cc1nn(Cc2cc(F)ccc2F)c(C)c1-c1c[nH]c2ncc(-c3cnn(C)c3)cc12`, the Ratio IC50 in the assay filed under Homo sapiens was 3. Also, the IC50 in assay [1] came out at 428 nM; in assay [2], 63 nM.

For the compound `Cn1cc(-c2cnc3[nH]cc(-c4cnn(Cc5ccc(F)c(F)c5)c4)c3c2)cn1`, the half-maximal inhibitory concentration (IC50) in assay [4] came to 986 nM; in assay [1], 379 nM; in the assay with KARPAS-299, 2260 nM; in assay [2], 84 nM; in assay [5], 3300 nM. Also, the inhibition entry in [5] is “Dose-dependent effect”; in [3] it was 84%.

Take `Cn1cc(-c2cnc3[nH]cc(-c4cnn(Cc5ccccc5)c4)c3c2)cn1`: the inhibition was found to be 21% in assay [6]; 41% in [7]; 14% in assay [8]; 28% in [9]; 84% in [3]; 7% in assay [10]. Besides, the results for the IC50 (in assay [1]; with KARPAS-299; in assay [2]) were 141 nM, 3000 nM and 90 nM, respectively.

As for `Cn1cc(-c2cnc3[nH]cc(-c4cnn(Cc5cccc(N)c5)c4)c3c2)cn1`, the figures for the IC50 (in the assay on KARPAS-299; in [2]) were 3630 nM and 28 nM, respectively.

Turning to `Cn1cc(-c2cnc3[nH]cc(-c4cnn(Cc5cc(F)cc(F)c5)c4)c3c2)cn1`, the values for the half-inhibitory concentration (IC50) (in [1]; with KARPAS-299; in assay [2]) were 47 nM, 664 nM and 6 nM, respectively. Besides, the inhibition in assay [3] came to 74%.

These data come from ChEMBL document CHEMBL2417505, “Discovery of 7-azaindole based anaplastic lymphoma kinase (ALK) inhibitors: wild type and mutant (L1196M) active compounds with unique binding mode” (Bioorg Med Chem Lett, 2013).
